ChEMBL document CHEMBL3046935, “Bioassay-directed isolation and identification of phytotoxic and fungitoxic acetylenes from Conyza canadensis” (J Agric Food Chem, 2012)
Active and inactive are the calls of the source. The rule behind the calls is not given here.

Columns and labels:
[1] = test system: Agrostis stolonifera; assay: Phytotoxicity against Agrostis stolonifera seeds assessed as inhibition of germination of seeds at 1 mg/mL after 7 days; type: organism-based; details: in vivo, 168 h
Procedure, shortened: (§1)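 Seeds (5 mg lettuce or 10 mg bentgrass) were placed on filter paper in 24-well plates with 250 μL of test solution per well (acetone 3% final). Solvent-only wells served as controls. Plates were sealed and kept at 26 °C under continuous light for 7 days. Germination was rated visually on a 0−5 scale against untreated controls (0 = no effect, 5 = no growth/germination), with experiments in duplicate.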

[2] = test system: Lactuca sativa; assay: Phytotoxicity against […] dicot Lactuca sativa (lettuce) seeds assessed as inhibition of germination of seeds at 1 mg/mL after 7 days; type: organism-based; details: in vivo, 168 h; procedure, shortened: as §1
[3] = test system: Lemna aequinoctialis; assay: Inhibition of growth of Lemna paucicostata
[4] = test system: Colletotrichum gloeosporioides; assay: Antifungal activity against Colletotrichum gloeosporioides assessed as growth inhibition at 10 ug/spot by […]; type: functional
[5] = test system: Colletotrichum acutatum; assay: Antifungal activity against Colletotrichum acutatum assessed as growth inhibition at 10 ug/spot by […]; type: functional
[6] = test system: Colletotrichum acutatum; assay: Antifungal activity against Colletotrichum acutatum assessed as growth inhibition at 0.3 to 30 uM by Ninety-Six Well microbioassay; type: functional, organism-based
Procedure, shortened: (§2)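 Fungi (the Colletotrichum isolates came from strawberry anthracnose lesions) were grown on PDA at 24 ± 2 °C under a 12 h photoperiod. They were tested in 96-well microtiter dose-response format at final concentrations of 0.3, 3.0 and 30.0 μM, in duplicate. Growth was read as absorbance at 620 nm at 0, 24, 48 and 72 h, with solvent controls.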

[7] = test system: Colletotrichum fragariae; assay: Antifungal activity against Colletotrichum fragariae assessed as growth inhibition at 0.3 to 30 uM by Ninety-Six Well microbioassay; type: functional, organism-based; procedure, shortened: as §2
[8] = test system: Colletotrichum gloeosporioides; assay: Antifungal activity against Colletotrichum gloeosporioides assessed as growth inhibition at 0.3 to 30 uM by Ninety-Six Well microbioassay; type: functional, organism-based; procedure, shortened: as §2
[9] = test system: Colletotrichum fragariae; assay: Antifungal activity against Colletotrichum fragariae assessed as growth inhibition at 10 ug/spot by […]; type: functional

## C/C=C\C#CC#C/C=C\C(=O)OC [(2Z,8Z)-MATRICARIA ACID METHYL ESTER]
[1]
  Activity: Toxic
[2]
  Activity: Toxic

## CCCC#C/C=C1/C=CC(=O)O1 [(4Z)-LACHNOPHYLLUM LACTONE]
[1]
  Activity: Toxic
[3]
  IC50: 104 µM
[4]
  diameter of the inhibition zone (DIZ): 0.58 mm
[2]
  Activity: Toxic
[5]
  diameter of the inhibition zone (DIZ): 0.75 mm
[6]
  Activity: Active
[7]
  Activity: Active
[8]
  Activity: Active
[9]
  diameter of the inhibition zone (DIZ): 0.3 mm

## C/C=C\C#C/C=C1/C=CC(=O)O1 [(4Z,8Z)-MATRICARIA LACTONE]
[1]
  Activity: Toxic
[3]
  IC50: 220 µM
[4]
  diameter of the inhibition zone (DIZ): 0.98 mm
[2]
  Activity: Toxic
[5]
  diameter of the inhibition zone (DIZ): 0.7 mm
[6]
  Activity: Active
[7]
  Activity: Active
[8]
  Activity: Active
[9]
  diameter of the inhibition zone (DIZ): 2.65 mm
